Results reported in ChEMBL document CHEMBL4177768, “Synthesis and Biological Evaluation of Derivatives of Indoline as Highly Potent Antioxidant and Anti-inflammatory Agents” (J Med Chem, 2018).
Calls of active or inactive are those of the source. The calls are words filed in the database; no cut-off is given here.

Tests used:
[1] = test system: RAW264.7; assay: Antiinflammatory activity in mouse RAW264.7 cells assessed as reduction in LPS-induced IL-6 production at 10 pM incubated for 2 hrs prior to LPS challenge measured after 24 hrs by ELISA; type: functional; design: scale not given: the % may be the effect or the level left
Method in brief: (§1)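 RAW 264.7 macrophages were plated at 1×10^5 per well, grown overnight and washed with PBS. Compounds in water (final 1 pM-100 nM, medium with 2% FCS) were added 2 h at 37 °C before E. coli 0111:B4 LPS, 2.5 µg/mL. TNF-α was sampled at 8 h; IL-6 and nitrite (Griess) at 24 h. ELISA was used for cytokines. Values are % of the LPS + medium value in each experiment. Budesonide was the reference. 2-3 experiments, 6 wells per concentration.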

[2] = test system: RAW264.7; assay: Antiinflammatory activity in mouse RAW264.7 cells assessed as reduction in LPS-induced TNF-alpha production at 1 pM to 100 nM incubated for 2 hrs prior to LPS challenge measured after 8 hrs by ELISA; type: functional, cell-based; method in brief: as §1
[3] = Cytotoxicity against mouse RAW264.7 cells assessed as cell viability at 10^-12 M after 24 hrs by MTT assay relative to control; type: cell-based; details: read-out: Activity
Method in brief: (§2)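 RAW 264.7 cells, seeded at 1×10^4 cells/mL and incubated 24 h, were exposed to compound from 1 pM to 100 nM. Viability was read by MTT (final 0.5 mg/mL, 1 h at 37 °C), with formazan dissolved in DMSO and OD at 570 nm. Results are compared with medium-only cells.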

[4] = test system: RAW264.7; assay: Cytoprotective activity against H2O2-induced oxidative stress in mouse RAW264.7 cells assessed as cell viability at 1 pM incubated for 2 hrs prior to H2O2 addition measured after 24 hrs by MTT assay (reference value: 68 to 72.8%); type: functional; details: read-out: Activity
[5] = test system: RAW264.7; assay: Antiinflammatory activity in mouse RAW264.7 cells assessed as reduction in LPS-induced nitric oxide production at 10 pM incubated for 2 hrs prior to LPS challenge measured after 24 hrs by Griess assay; type: functional; design: scale not given: the % may be the effect or the level left; method in brief: as §1
[6] = Cytotoxicity against mouse RAW264.7 cells assessed as cell viability at 10^-11 M after 24 hrs by MTT assay relative to control; type: cell-based; details: read-out: Activity; method in brief: as §2
[7] = Cytotoxicity against mouse RAW264.7 cells assessed as cell viability at 10^-10 M after 24 hrs by MTT assay relative to control; type: cell-based; details: read-out: Activity; method in brief: as §2
[8] = Cytotoxicity against mouse RAW264.7 cells assessed as cell viability at 10^-7 M after 24 hrs by MTT assay relative to control; type: cell-based; details: read-out: Activity; method in brief: as §2
[9] = Cytotoxicity against mouse RAW264.7 cells assessed as cell viability at 10^-8 M after 24 hrs by MTT assay relative to control; type: cell-based; details: read-out: Activity; method in brief: as §2
[10] = test system: RAW264.7; assay: Antiinflammatory activity in mouse RAW264.7 cells assessed as reduction in LPS-induced TNF-alpha production at 10 pM incubated for 2 hrs prior to LPS challenge measured after 8 hrs by ELISA; type: functional; design: scale not given: the % may be the effect or the level left; method in brief: as §1
[11] = test system: RAW264.7; assay: Antiinflammatory activity in mouse RAW264.7 cells assessed as reduction in LPS-induced nitric oxide production at 1 pM to 100 nM incubated for 2 hrs prior to LPS challenge measured after 24 hrs by Griess assay; type: functional, cell-based; method in brief: as §1
[12] = Cytotoxicity against mouse RAW264.7 cells assessed as cell viability at 10^-9 M after 24 hrs by MTT assay relative to control; type: cell-based; details: read-out: Activity; method in brief: as §2
[13] = test system: RAW264.7; assay: Cytoprotective activity against H2O2-induced oxidative stress in mouse RAW264.7 cells assessed as decrease in caspase-3 activity at 1 pM incubated for 4 hrs prior to H2O2 addition measured after 90 mins by caspase-GloR reagent-based luminescence assay relative to control; type: functional
Method in brief: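 RAW 264.7 macrophages were pretreated with compound (1 pM or 1 nM) 4 h before H2O2 100 µM. Medium was replaced with fresh DMEM after 90 min and plates were incubated overnight. Caspase-Glo 3/7 reagent was added and luminescence read after 30 min at room temperature. Mean ± SD, 4-6 replicates.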

[14] = test system: RAW264.7; assay: Cytoprotective activity against H2O2-induced oxidative stress in mouse RAW264.7 cells assessed as decrease in LDH release at 1 pM incubated for 2 hrs prior to H2O2 addition by colorimetric assay relative to control; type: functional; design: scale not given: the % may be the effect or the level left
Method in brief: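 RAW 264.7 cells were seeded and pretreated with compound before H2O2 100 µM, in serum-free medium. Collected medium was centrifuged and incubated with reaction mix 30 min at room temperature. LDH was measured as NADH formation by colorimetric read at 490 nm. n = 8-10 replicates per concentration.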

[15] = test system: RAW264.7; assay: Cytoprotective activity against H2O2-induced oxidative stress in mouse RAW264.7 cells assessed as cell viability at 1 nM incubated for 2 hrs prior to H2O2 addition measured after 24 hrs by MTT assay (reference value: 68 to 72.8%); type: functional; details: read-out: Activity
[16] = test system: RAW264.7; assay: Antiinflammatory activity in mouse RAW264.7 cells assessed as reduction in LPS-induced nitric oxide production at 100 pM incubated for 2 hrs prior to LPS challenge measured after 24 hrs by Griess assay; type: functional; method in brief: as §1
[17] = test system: RAW264.7; assay: Antiinflammatory activity in mouse RAW264.7 cells assessed as reduction in LPS-induced IL-6 production at 1 nM incubated for 2 hrs prior to LPS challenge measured after 24 hrs by ELISA; type: functional; method in brief: as §1
[18] = test system: RAW264.7; assay: Antiinflammatory activity in mouse RAW264.7 cells assessed as reduction in LPS-induced TNF-alpha production at 100 pM incubated for 2 hrs prior to LPS challenge measured after 8 hrs by ELISA; type: functional; method in brief: as §1
[19] = test system: RAW264.7; assay: Antiinflammatory activity in mouse RAW264.7 cells assessed as reduction in LPS-induced nitric oxide production at 1 nM incubated for 2 hrs prior to LPS challenge measured after 24 hrs by Griess assay; type: functional; method in brief: as §1
[20] = test system: RAW264.7; assay: Antiinflammatory activity in mouse RAW264.7 cells assessed as reduction in LPS-induced IL-6 production at 100 pM incubated for 2 hrs prior to LPS challenge measured after 24 hrs by ELISA; type: functional; method in brief: as §1
[21] = test system: RAW264.7; assay: Cytoprotective activity against H2O2-induced oxidative stress in mouse RAW264.7 cells assessed as decrease in LDH release at 1 pM incubated for 2 hrs prior to H2O2 addition by colorimetric assay relative to control; design: scale not given: the % may be the effect or the level left
[22] = test system: RAW264.7; assay: Antiinflammatory activity in mouse RAW264.7 cells assessed as reduction in LPS-induced TNF-alpha production at 1 nM incubated for 2 hrs prior to LPS challenge measured after 8 hrs by ELISA; type: functional; method in brief: as §1

## COC(=O)CCN1CCc2cc(Cl)ccc21.Cc1ccc(S(C)(=O)=O)cc1
[1]
  Activity: 50%
[2]
  Activity: Active
[3]
  viability at 24 h, 1e-06 µM: 108%
[4]
  viability at 1 pM: 89.7%
[5]
  Activity: 50%
[6]
  viability at 24 h, 1e-05 µM: 106%
[7]
  viability at 24 h, 0.0001 µM: 104%
[8]
  viability at 24 h, 0.1 µM: 105%
[9]
  viability at 24 h, 0.01 µM: 107%
[10]
  Activity: 50%
[11]
  Activity: Active
[12]
  viability at 24 h, 0.001 µM: 104%

## Cl.NCCCN1CCc2ccccc21
[13]
  Activity: inactive
[2]
  Activity: Active
[14]
  Activity: 16%
[15]
  viability at 0.001 µM: 91.9%
[16]
  Activity: Active
[17]
  Activity: Active
[18]
  Activity: Active
[19]
  Activity: Active
[20]
  Activity: Active
[21]
  Activity: 16%
[11]
  Activity: Active
[22]
  Activity: Active
